The source of these data is ChEMBL document CHEMBL4513216, “Probing the Open Global Health Chemical Diversity Library for Multistage-Active Starting Points for Next-Generation Antimalarials” (ACS Infect Dis, 2020).

The series can be described thus: Toxicity liver stage against HepG2, at 10uM. Conditions: human, HepG2-A16-CD81EGFP cells; read-out: INHIBITION
More on the design: test concentration 10 uM, cell line HepG2-A16-CD81EGFP. It is filed as cell-based. The method, boiled down: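 Uninfected HepG2-A16-CD81EGFP cells, 3 × 10^3 per well, 1536-well, plated on prespotted compound at 10 μM final, parasite-free screening media added to match infected plates; puromycin 10 μM positive, DMSO 0.5% negative; run in parallel with 48 h PbLuc assay at 37 °C, 5% CO2; viability by CellTiter-Glo luminescence, normalized to controls.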
For `COCc1ncc(CN2CC[C@@](O)(COC)C(C)(C)C2)cn1`, the cytotoxicity at 10 µM is -2.79%.

Consider `CCN1CCC(CC(=O)NCCc2nc(C)cc(C)n2)CC1`, for which the cytotoxicity at 10 µM was -8.06%. As to `CN1CCCC1c1ccnc2nccn12` (stereo not given), the cytotoxicity at 10 µM turned out to be 6.84%. For `CCc1noc(CN2CCN(C(=O)c3ccccc3F)CC2)n1` the value was -23.2%; for `Cc1ccc(N2CCCC(NCC(=O)NC3CCOCC3)C2)nn1` (stereo not given), 3.08%.

On to `O=C(CC1CCCC1)N[C@H]1CN(Cc2c[nH]cn2)C[C@@H]1C1CC1`, for which the cytotoxicity at 10 µM was -54.7%.

For the compound `CCn1ncc2c1C(COC)CN(Cc1cnn(C)c1)C2` (stereo not given), the cytotoxicity at 10 µM was 1.49%.

In the case of `O=C(COC1CCCC1)N1C[C@@H]2COC[C@]2(COc2cccnc2)C1`, the cytotoxicity at 10 µM was -99.4%. Regarding `CC1CCCN(c2ncc(C(=O)NCc3ccc(F)c(Cl)c3)c(N)n2)C1` (stereo not given), the cytotoxicity at 10 µM is -2.83%. Take `COC(C)(C)C(=O)N[C@H]1CN(c2ncccc2C(N)=O)C[C@@H]1C(C)C`: the cytotoxicity at 10 µM was determined as 6.66%. Turning to `CN(C(=O)c1ccccc1F)[C@@H]1CC[C@@H](O)[C@@H]1O`, the cytotoxicity at 10 µM was -6.11%.

Turning to `CC(C)(C)n1ncc2c1CCCC2NCc1ccc2c(c1)CCO2` (stereo not given), the cytotoxicity at 10 µM was determined as 2.55%.

For the compound `O=C(NCCC(=O)N1CCCC1)c1cccnc1`, the cytotoxicity at 10 µM worked out at 11%.

On to `CN(C)C(=O)N1CCN(C(=O)c2ccc(Cl)c(Cl)c2)C(C)(C)C1`, for which the cytotoxicity at 10 µM is -4.71%. With `Cc1cccc(N2CC3(CCN(C(=O)NC(C)C)C3)CC2=O)c1` (stereo not given) the figure was -3.7%; with `Cc1cc(C)n(C2CN(CC(=O)NC(C3CC3)C3CC3)C2)n1`, -9.8%; with `CC(C)c1cc(N2CCC3(CC2)CN(C)CCN3C)ncn1`, -16.2%. Take `Cc1ccc(NC(=O)N2CCCC(N(C)C)C2)c(Br)c1` (stereo not given): the cytotoxicity at 10 µM is -3.51%. `N#Cc1cc(S(N)(=O)=O)ccc1NC1CCc2cc(Cl)ccc21` (stereo not given): the cytotoxicity at 10 µM turned out to be 29.1%. Turning to `Cc1ccc2c(ccn2CCC(=O)N2CCC(C(N)=O)CC2)c1`, the cytotoxicity at 10 µM is -12.6%.

In the case of `Cc1cccc(C(C(=O)NCc2nc(-c3ncccn3)no2)N(C)C)c1` (stereo not given), the cytotoxicity at 10 µM was -1.57%. `Cc1ccnc(NCCNC(=O)Cc2c(C)[nH]c3c(C)ccc(C)c23)c1`: the cytotoxicity at 10 µM is -1.89%. As to `CC(C)c1ccc(NC2CCCN(Cc3ccncc3)C2)cc1` (stereo not given), the cytotoxicity at 10 µM is -10.8%. Consider `O=C1CCC(=O)N1c1nn(Cc2cccc(F)c2)cc1Cl`, for which the cytotoxicity at 10 µM is -6.61%. For `CC(NCc1ccccc1Cl)c1ccc2[nH]c(=O)[nH]c2c1` (stereo not given), the cytotoxicity at 10 µM is -9.7%. For the compound `CC(C)CNC(=O)CNC(=O)NC(C)COc1ccccc1F` (stereo not given), the cytotoxicity at 10 µM was -0.956%. Consider `OC(CN1CCC(c2ccn[nH]2)CC1)c1cccc(F)c1` (stereo not given), for which the cytotoxicity at 10 µM is -7.64%.

Regarding `CSCCC(NC(N)=O)C(=O)NCc1cnn(-c2ccccc2)c1` (stereo not given), the cytotoxicity at 10 µM amounted to 5.79%. `CC(NC(N)=O)C(=O)N1CCCN(Cc2nccn2C(C)C)CC1` (stereo not given): the cytotoxicity at 10 µM came to 1.95%. With `Cc1cccc(C(=O)NCCNCC2CNc3ccnn3C2)c1` (stereo not given) the figure was -0.00278%. For `CC(C)NC(=O)CC1COC2(CCN(Cc3cccnc3)CC2)C1` (stereo not given), the cytotoxicity at 10 µM came to 0.405%. `Cc1cncc(C(=O)N(c2ccc(F)cn2)C2CCOCC2)c1`: the cytotoxicity at 10 µM is 0.0591%. Regarding `CC(=O)NC1CCCN(C(=O)Nc2cnc3c(cnn3C(C)C)c2)C1` (stereo not given), the cytotoxicity at 10 µM was -4.67%. `CCc1nncn1CCNC(=O)N1CCN(Cc2ccccc2)CC1`: the cytotoxicity at 10 µM came to 3.84%. Take `O=C1OCCC1N1CCN(C(=O)Cc2c[nH]c3ccccc23)CC1` (stereo not given): the cytotoxicity at 10 µM is -7.03%. As for `Cc1nn(C)c(Cl)c1C1CCCN1c1ncnc2c1CCC2` (stereo not given), the cytotoxicity at 10 µM turned out to be 19.1%. On to `NC(=O)C(NC1CCN(Cc2ccc(F)cc2)CC1)c1ccccc1` (stereo not given), for which the cytotoxicity at 10 µM is -5.4%. With `O=C1COC2(COCCN(c3ccccn3)C2)CN1c1cccc(F)c1` (stereo not given), the cytotoxicity at 10 µM was -103%. Turning to `CCc1cc(C)nc(N2CCN(C(C)c3nc(C)no3)CC2)n1` (stereo not given), the cytotoxicity at 10 µM is -2.64%. Take `Cc1ccc(-c2nc(CN3CCOC(Cn4cccn4)C3)no2)cc1` (stereo not given): the cytotoxicity at 10 µM is -8.93%.

With `COc1ccc(CC(=O)N2CCC(c3n[nH]c(C4CC4)n3)CC2)cc1`, the cytotoxicity at 10 µM is -14.6%. Consider `Cc1nc2ccccc2c(=O)n1CCCC(=O)N1CCNC(=O)CC1`, for which the cytotoxicity at 10 µM was -11.8%.

As for `Cc1cc(C)n(CC2CN(CCOc3ccccc3F)CCO2)n1` (stereo not given), the cytotoxicity at 10 µM was -6.73%. Turning to `COC(=O)c1ccc(N(C(=O)c2cc(Cl)ccn2)C(C)C)c(C)c1`, the cytotoxicity at 10 µM was found to be 7.51%. For `CSC1=Nc2c(cnn2-c2ccc(C)cc2)C2=NCCCN12`, the cytotoxicity at 10 µM stood at 10.3%. Consider `CC(C)Cn1nc(-c2ccc(C(=O)O)cc2)cc1-c1ccc(F)cc1`, for which the cytotoxicity at 10 µM came to 8.88%.

Regarding `CC(=O)N1CCCC1c1nnn2cc(Nc3ccccc3)ccc12` (stereo not given), the cytotoxicity at 10 µM turned out to be 12.2%. `Clc1cccc(C[C@@H]2NCCC[C@@H]2Nc2ccccc2)c1`: the cytotoxicity at 10 µM turned out to be 89.3%. With `O=S(=O)(CC1CCCCO1)Nc1cnn(CC(F)F)c1` (stereo not given) the figure was -3.09%; with `Cc1cc(NC(C)c2csc(C)n2)n2nc(C)c(C)c2n1` (stereo not given), 5.32%. For the compound `CC(C)CCN1C[C@@H]2C[C@H](C(=O)Nc3ccccc3)[C@H](C1)O2`, the cytotoxicity at 10 µM is -7.99%. With `COCCN1CCC2(CC1)CN(C(=O)C1CC1)c1ccc(F)cc12` the figure was -0.213%; with `c1cc2nccc(CC3CCCN(Cc4c[nH]cn4)CC3)c2cn1` (stereo not given), -5.11%; with `Cc1nnc(CCNC2CCN(c3ncnc4c(C)csc34)CC2)s1`, 20.7%.

As to `CC(C)CCN1C(=O)CC(N(C)Cc2nc3ccccc3c(=O)[nH]2)C1=O` (stereo not given), the cytotoxicity at 10 µM was -3.85%. With `COc1ccc(CNCCC(=O)N2CCc3sccc3C2)cc1O` the figure was 4.48%. Turning to `O=C1OCCC1N1CCN(c2ccccn2)CC1` (stereo not given), the cytotoxicity at 10 µM is 7.37%. As to `CN(C)c1ncccc1CNS(=O)(=O)c1ccccc1Cl`, the cytotoxicity at 10 µM is -15.3%. Turning to `CCN1C[C@H]2[C@@H](C1)N(S(=O)(=O)c1cccnc1)CC[C@H]2OC`, the cytotoxicity at 10 µM is -1.78%.

In the case of `O=C(c1ccc2c(c1)CCC2)N1CCC(c2n[nH]c(C3CC3)n2)CC1`, the cytotoxicity at 10 µM was -8.06%.

On to `OCCn1nccc1C1CCN(CCOc2cccc(F)c2)CC1`, for which the cytotoxicity at 10 µM was -10.8%. As for `COc1ccc(CNCC2CN(C3CC3)CCO2)cc1F` (stereo not given), the cytotoxicity at 10 µM was -12.4%. For the compound `O=C(Nc1cccnc1-n1cc(Cl)cn1)C1CCCCC1`, the cytotoxicity at 10 µM was -39%. Turning to `CN(CC1(CO)CCCC1)C(=O)c1cc(COc2ccccc2F)[nH]n1`, the cytotoxicity at 10 µM came to 6.2%. As to `CCn1nc(C)cc1C(=O)N1C[C@@H]2C[C@@H](c3noc(C)n3)O[C@@H]2C1`, the cytotoxicity at 10 µM came out at 8.06%. With `CN1C(=O)C(c2ccccc2)CC12CCN(CCOCCO)CC2` (stereo not given) the figure was 39.8%; with `O=C(NCc1ccc(-n2cncn2)nc1)c1ccc2c(c1)CCC2`, -16.5%; with `CNC(=O)C1CN(C(C)C)CCN1c1nc(C)cc(C)n1` (stereo not given), -10.4%. As to `CC(C)Nc1cc(-c2c[nH]nc2C2CCN(C(=O)C3CCC3)C2)ccn1` (stereo not given), the cytotoxicity at 10 µM is 81.8%. For `Cc1cc(C)c2c(NCCC34CCCN3CCC4)ncnc2n1`, the cytotoxicity at 10 µM is -2.43%. For the compound `CSc1cc(CNC(=O)CCOc2ccccc2C)ccn1`, the cytotoxicity at 10 µM is 6.72%. As for `O=C(NC[C@H]1OC[C@@H](NC2CCC(F)(F)CC2)[C@@H]1O)Nc1ccccc1`, the cytotoxicity at 10 µM was 4.11%. In the case of `Cc1c(C(=O)NC(CN2CCCC2=O)c2ccccc2)cnn1C` (stereo not given), the cytotoxicity at 10 µM is -8.7%.

Regarding `Cc1nn(C)c(N2CCOCC2)c1CNC(C)c1cccnc1` (stereo not given), the cytotoxicity at 10 µM was -13.6%. With `CN(C)C(=O)Cn1cc(C(=O)NCCc2ccc(C(F)(F)F)cc2)nn1`, the cytotoxicity at 10 µM was -15.6%.

Regarding `CCS(=O)(=O)N1CCc2ccc(NC(=O)Nc3ccccc3)cc21`, the cytotoxicity at 10 µM stood at 42.2%. Take `c1csc(N2CCN(c3nccn4cnnc34)CC2)n1`: the cytotoxicity at 10 µM is -5.81%. As to `CC(C)CCN1CCCC(Cn2cc(CCO)nn2)C1` (stereo not given), the cytotoxicity at 10 µM is -6.02%. As to `COc1ccccc1OCc1cc(C(=O)N2CCC(C(C)O)CC2)n[nH]1` (stereo not given), the cytotoxicity at 10 µM was found to be 0.127%. In the case of `CC[C@@H](C)[C@@H](N)C(=O)Nc1cccc(-c2cnc(N(C)C)nc2)c1`, the cytotoxicity at 10 µM was -4.78%. Consider `COc1cccc(NC(=O)NCc2cnn(C)c2)c1`, for which the cytotoxicity at 10 µM is -1.59%. As for `Cc1nc(C(=O)N2CCN(C(C)c3ccccc3F)CC2)cs1` (stereo not given), the cytotoxicity at 10 µM was -0.462%. With `Cc1ccc(C(=O)NC2CCCN(c3ncccn3)C2)cn1` (stereo not given), the cytotoxicity at 10 µM was -7.08%.

With `CNc1cnc(CC2COCCN(Cc3cccc(C)n3)C2)cn1` (stereo not given), the cytotoxicity at 10 µM was 8%.

For the compound `O=c1ccc2c([nH]1)CCN(S(=O)(=O)c1ccc3c(c1)CCCC3)C2`, the cytotoxicity at 10 µM is -4.63%.

Consider `N#Cc1ccc(C(=O)N2CCC3(CC2)C(=O)Nc2ccccc23)cn1`, for which the cytotoxicity at 10 µM amounted to 13.5%. As for `CC(C)Oc1cccc(F)c1C(C(=O)O)N1CCCC1` (stereo not given), the cytotoxicity at 10 µM is -3.33%. Regarding `Cc1csc(N2CCCN(C(=O)Cn3cncn3)CC2)n1`, the cytotoxicity at 10 µM was -3.27%. With `O=C(Nc1ncn(Cc2cccc(Br)c2)n1)C1CCC1` the figure was 11.4%. Consider `CNC(=O)[C@H]1C[C@@H]2CN(S(=O)(=O)c3ccccc3)C[C@@H]2N1C(C)=O`, for which the cytotoxicity at 10 µM is -10.4%. For the compound `COc1cccc(CN2CCCCC2Cn2nc(C)nc2C)c1` (stereo not given), the cytotoxicity at 10 µM is -11.5%. Turning to `COCCN1C(=O)C2(CCN(CC3CC3)CC2)c2ccccc21`, the cytotoxicity at 10 µM was -115%. Consider `NC(=O)[C@@H]1Cc2ccccc2CN1CCC(=O)N1CCOCC1`, for which the cytotoxicity at 10 µM was -5.82%.

Regarding `Cn1cc(NC(=O)CNC(=O)N2CCN(c3ccccc3)CC2)cn1`, the cytotoxicity at 10 µM amounted to 0.0207%. `COCC(=O)N1CC[C@H]2C[C@H](c3nc(C)no3)O[C@@H]2C1`: the cytotoxicity at 10 µM is -76.1%.
